The target of assay [1] is T1, Bromodomain-containing protein 4 (Homo sapiens, UniProt O60885). The experiment in a line: Inhibition of biotinylated H4 K5,8,12,16Ac peptide binding to GST-tagged BRD4 bromodomain1 (unknown origin) measured after 60 mins by AlphaScreen assay.
The target in assay [2] is T1, Bromodomain-containing protein 4. In words: Inhibition of biotinylated H4 K5,8,12,16Ac peptide binding to GST-tagged BRD4 bromodomain2 (unknown origin) at 100 uM measured after 60 mins by AlphaScreen assay relative to control. The essentials: (§1)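 AlphaScreen proximity assay measuring binding of the tetra-acetylated (K5,8,12,16Ac) biotinylated histone H4 peptide to recombinant BRD4 BD1 or BD2. Buffer was 50 mM HEPES with BSA, at 1% DMSO in the 10X compound dilutions. Compound, bromodomain, peptide and histidine-conjugated acceptor beads were incubated 60 min at room temperature. Streptavidin donor beads were then added for 30 min in the dark, and the endpoint Alpha signal read. Inhibition taken at 100 µM, mean of three independent experiments.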
(In general: Bead proximity is the source of the signal in Alpha formats.)

The nature of assay [3]: Antifibrotic activity against human LX2 cells assessed as reduction in cell growth measured after 48 hrs by MTT assay. Format: functional, cell-based. The settings on record: LX-2, 48 h. The essentials: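 Cells grown at 37 °C in 5% CO2. MCF-7, A549 and HT-29 cells were kept in RPMI 1640 with 10% FBS and pen/strep. HepG2, A375, NRK-49F and LX-2 cells were kept in high-glucose DMEM with 10% FBS and pen/strep. HLF-1 cells were kept in DMEM/F-12 (1:1) with 10% FBS. Cells seeded for exponential growth, exposed to a concentration range for 48 h, then MTT added for 4 h at 37 °C. Formazan dissolved in DMSO, absorbance read at 490 nm, IC50 fitted.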
On the technique in general: Tetrazolium dyes change colour on reduction, which living cells bring about.

Assay [4] has as its target T1, Bromodomain-containing protein 4. The experiment in a line: Inhibition of biotinylated H4 K5,8,12,16Ac peptide binding to GST-tagged BRD4 bromodomain1 (unknown origin) at 100 uM measured after 60 mins by AlphaScreen assay relative to control. A digest of the protocol:
as §1

Where only a bound is given, the exact number is not on record here.

For the compound `Cc1noc(C)c1Cn1c(=O)nc(-c2ccc(Cl)cc2)c2c3c(sc21)CC(c1ccccc1)CC3` (stereo unspecified), the IC50 (in general, the concentration needed to halve the response being measured) in assay [1] turned out to be 6 µM; in assay [3], 28.8 µM. Moreover, the inhibition – broadly, the percentage by which the read-out fell short of the control – in assay [2] came to 15.1%.
Regarding `CC(=O)Cn1c(=O)nc(-c2ccccc2)c2c3c(sc21)CCCC3`, the inhibition was determined as 23.7% in assay [4] and 17.2% in assay [2]. Besides, the IC50 in assay [3] is above 300 µM.
On to `Cc1noc(C)c1Cn1c(=O)nc(-c2ccccc2)c2c3c(sc21)CCC3`, for which the results for the inhibition in assay [4] and in assay [2] were 23% and 19.8%, respectively. The half-inhibitory concentration (IC50) in assay [3] is above 300 µM.
As for `Cc1noc(C)c1Cn1c(=O)nc(-c2ccccc2)c2c3c(sc21)CCCC3`, the inhibition in assay [4] is 46.4%; in assay [2], 26.2%. Further, the IC50 in assay [3] was found to be 114 µM.
Consider `CNC(=O)Cn1c(=O)nc(-c2ccccc2)c2c3c(sc21)CCCC3`, for which the inhibition in assay [4] was 38.5%; in assay [2], 3.1%. In addition, the IC50 in assay [3] is above 300 µM.
Consider `COC(=O)C1CCc2c(sc3c2c(-c2ccccc2)nc(=O)n3Cc2c(C)noc2C)C1` (stereo unspecified), for which the inhibition in assay [4] turned out to be 19%; in assay [2] it was 9%. Further, the half-maximal inhibitory concentration (IC50) in assay [3] was above 300 µM.
The like results for `CC(=O)C(C)n1c(=O)nc(-c2ccccc2)c2c3c(sc21)CCCC3` (stereo unspecified) were, in that order, 30%, 13.6% and above 300 µM.
The like results for `COc1ccc(-c2nc(=O)n(Cc3c(C)noc3C)c3sc4c(c23)CCN(C(C)C)C4)cc1` were, in that order, 82.9%, 66.6% and 101 µM.
The like results for `Cc1noc(C)c1Cn1c(=O)nc(-c2ccccc2)c2c3c(sc21)CCCCC3` were, in that order, 84.4%, 81.2% and 140 µM.
Regarding `CC(C)(C)C1CCc2c(sc3c2c(-c2ccc(Cl)cc2)nc(=O)n3Cc2cnc(Cl)s2)C1` (stereo unspecified), the concentration for half-maximal inhibition (IC50) in assay [3] is above 300 µM.
For `O=c1nc(-c2ccc(Cl)cc2)c2c3c(sc2n1Cc1cnc(Cl)s1)CC(c1ccccc1)CC3` (stereo unspecified), the inhibition in assay [4] came out at 44.9%; in assay [2], 14.5%. In addition, in assay [3], the concentration for half-maximal inhibition (IC50) was 98.2 µM.
As to `CCc1c(C)sc2c1c(-c1ccccc1)nc(=O)n2Cc1c(C)noc1C`, the inhibition was 9.5% in assay [4] and 17.8% in assay [2]. Besides, the IC50 in assay [3] was above 300 µM.
On the same counts, the results for `Cn1c(=O)nc(-c2ccccc2)c2c3c(sc21)CCCC3` are 42.6%, 66.2% and above 300 µM.
On the same counts, the results for `CC(C)(C)C1CCc2c(sc3c2c(-c2ccccc2)nc(=O)n3Cc2ncccn2)C1` (stereo unspecified) are 70.4%, 66.6% and 152 µM.
On the same counts, the results for `Cc1noc(C)c1COc1nc(-c2ccc(Cl)c(Cl)c2)c2c3c(sc2n1)CC(C(C)(C)C)CC3` (stereo unspecified) are 32.6%, 9.3% and above 300 µM.
In the case of `Cc1noc(C)c1Cn1c(=O)nc(-c2ccccc2)c2c3c(sc21)CC(C)(C)CC3`, the inhibition in assay [4] amounted to 86.6%; in assay [2] it was 44.9%. Besides, the IC50 in assay [3] was above 300 µM.

The values above are taken from ChEMBL document CHEMBL4392838, “Binding pocket-based design, synthesis and biological evaluation of novel selective BRD4-BD1 inhibitors” (Bioorg Med Chem, 2019).
